Molecular target: Keap1/Nrf2 (Homo sapiens, UniProt Q14145)
Test: Inhibition of Nrf2 peptide (KKKKAFFAQLQLDEETGEFL) binding to Keap1 Kelch domain (321 to 609 residues) (unknown origin) assessed as dissociation constant by surface plasmon resonance based inhibition in solution assay
Format: protein assay
Outline: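 Solution-competition SPR at 20 °C in HBS-P (10 mM HEPES, 150 mM NaCl, 0.05% Tween 20, 1.0 mM TCEP, pH 7.40), 10 µL/min. Nrf2 peptide amine-coupled to CM5 chip (400–600 RU). 25 nM Keap1 Kelch domain (aa321–609) preincubated with compound, injected; initial association slopes (5–15 s) vs compound-free controls give free Keap1. KD by nonlinear regression; mean ± SD of three measurements on distinct samples.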

Sequence of Keap1/Nrf2 (Q16236 whole entry, the tested form may be a part): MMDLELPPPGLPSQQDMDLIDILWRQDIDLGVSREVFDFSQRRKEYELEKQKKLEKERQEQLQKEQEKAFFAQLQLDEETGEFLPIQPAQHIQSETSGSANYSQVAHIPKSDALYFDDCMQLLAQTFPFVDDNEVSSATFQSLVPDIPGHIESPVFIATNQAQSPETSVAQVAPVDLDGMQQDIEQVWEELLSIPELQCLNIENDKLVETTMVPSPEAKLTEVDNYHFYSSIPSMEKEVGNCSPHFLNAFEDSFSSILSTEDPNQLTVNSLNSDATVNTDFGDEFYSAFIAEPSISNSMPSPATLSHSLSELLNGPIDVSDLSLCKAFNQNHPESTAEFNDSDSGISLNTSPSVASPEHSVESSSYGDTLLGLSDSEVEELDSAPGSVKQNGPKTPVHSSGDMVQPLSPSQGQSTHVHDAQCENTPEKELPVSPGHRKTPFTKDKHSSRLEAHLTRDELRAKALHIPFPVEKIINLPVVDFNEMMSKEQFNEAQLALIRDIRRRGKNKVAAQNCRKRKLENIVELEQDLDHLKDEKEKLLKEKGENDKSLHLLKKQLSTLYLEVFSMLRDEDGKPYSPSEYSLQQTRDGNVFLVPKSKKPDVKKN
Sequence of Keap1/Nrf2 (Q14145 whole entry, the tested form may be a part): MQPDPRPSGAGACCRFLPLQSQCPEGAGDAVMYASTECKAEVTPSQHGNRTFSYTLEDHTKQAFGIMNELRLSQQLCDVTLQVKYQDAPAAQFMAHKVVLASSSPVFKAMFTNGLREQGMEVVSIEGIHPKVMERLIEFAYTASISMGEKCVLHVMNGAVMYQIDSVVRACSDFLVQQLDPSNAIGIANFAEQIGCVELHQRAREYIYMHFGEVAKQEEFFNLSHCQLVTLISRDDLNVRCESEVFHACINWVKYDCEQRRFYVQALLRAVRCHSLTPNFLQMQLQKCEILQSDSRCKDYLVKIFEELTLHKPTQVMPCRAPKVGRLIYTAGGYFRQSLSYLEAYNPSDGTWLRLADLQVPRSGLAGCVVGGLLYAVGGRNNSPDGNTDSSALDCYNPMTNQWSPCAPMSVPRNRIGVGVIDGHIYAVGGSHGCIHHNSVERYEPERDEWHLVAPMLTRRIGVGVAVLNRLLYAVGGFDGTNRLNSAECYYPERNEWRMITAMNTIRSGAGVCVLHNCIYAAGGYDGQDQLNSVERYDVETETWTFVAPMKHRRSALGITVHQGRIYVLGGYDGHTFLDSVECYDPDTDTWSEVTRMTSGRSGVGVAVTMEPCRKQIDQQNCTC

Compound	Kd [µM]
CSC[C@@H](NC(=O)[C@@H](COC(=O)c1ccccc1)NC(=O)[C@@H]1CCCN1C(C)=O)C(=O)N(C)C	406
COC(=O)[C@H]1CSCc2ccccc2C(=O)OC[C@@H](NC(=O)[C@H]2CCCN2C(C)=O)C(=O)N1	> 500
COC(=O)[C@H]1CSCc2ccccc2C(=O)OC[C@@H](NC(=O)[C@@H]2C[C@@H](O)CN2C(C)=O)C(=O)N1	270
CNC(=O)[C@H]1CSCc2ccccc2C(=O)OC[C@@H](NC(=O)[C@@H]2CCCN2C(C)=O)C(=O)N1	209
COC(=O)[C@H]1CSCc2ccccc2C(=O)OC[C@H](NC(=O)[C@@H]2CCCN2C(C)=O)C(=O)N1	> 500
CC(=O)N1CCC[C@H]1C(=O)N[C@@H]1COC(=O)c2ccccc2CSC[C@H](C(N)=O)NC1=O	> 500
CCN(CC)C(=O)[C@H]1CSCc2ccccc2C(=O)OC[C@@H](NC(=O)[C@@H]2CCCN2C(C)=O)C(=O)N1	> 500
COC(=O)[C@@H]1CSCc2ccccc2C(=O)OC[C@H](NC(=O)[C@@H]2CCCN2C(C)=O)C(=O)N1	> 500
COC(=O)[C@H]1CSCc2ccccc2C(=O)OC[C@@H](NC(=O)[C@@H]2CCCN2C(C)=O)C(=O)N1	237
CC(=O)N1CCC[C@H]1C(=O)N[C@@H]1COC(=O)c2ccccc2CSC[C@H](C(=O)N(C)C)NC(=O)CNC1=O	> 500
CC(=O)N1CCC[C@H]1C(=O)N[C@@H]1CCOC(=O)c2ccccc2CSC[C@H](C(=O)N(C)C)NC1=O	> 500
COC(=O)[C@@H]1CSCc2ccccc2C(=O)OC[C@@H](NC(=O)[C@@H]2CCCN2C(C)=O)C(=O)N1	> 500
